Source: publication PMC6810844 (Cellular and molecular life sciences : CMLS, 2019)

Key:
BoSGBPMLG-B = molecular target: T1, BoSGBPMLG-B (Bacteroides ovatus, UniProt A0ABU3IRL2); test: isothermal titration calorimetry; type: binding; details: 50 mM sodium phosphate pH 7.0, 25 °C; n fixed at 1
T1 sequence (A0ABU3IRL2 22-420): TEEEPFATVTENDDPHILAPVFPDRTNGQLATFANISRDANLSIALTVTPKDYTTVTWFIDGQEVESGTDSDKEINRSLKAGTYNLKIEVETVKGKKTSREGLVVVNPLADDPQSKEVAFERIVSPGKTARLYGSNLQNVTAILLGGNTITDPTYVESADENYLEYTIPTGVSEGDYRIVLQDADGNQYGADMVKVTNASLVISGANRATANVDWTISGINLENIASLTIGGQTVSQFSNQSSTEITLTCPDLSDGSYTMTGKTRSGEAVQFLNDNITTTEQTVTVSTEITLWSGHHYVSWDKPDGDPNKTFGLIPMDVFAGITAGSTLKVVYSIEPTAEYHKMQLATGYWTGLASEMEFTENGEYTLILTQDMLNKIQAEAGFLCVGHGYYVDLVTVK
Outline: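 His6-tagged protein was produced in E. coli BL21(DE3) and purified by nickel affinity. Titrations ran at 25 °C in 50 mM sodium phosphate pH 7.0, except bMLG, which used 10 mM HEPES pH 7.0. 20–100 µM protein in the cell received one 2 µL injection, then 24 × 10 µL of 2.5–4.0 mg/mL polysaccharide or 1–2 mM oligosaccharide, with stirring at 280 rpm. MLG Ka was converted from g/L assuming a hexasaccharide motif.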

BoSGBPMLG-A = molecular target: T2, BoSGBPMLG-A (Bacteroides ovatus, UniProt A0AAN3A7L1); test: isothermal titration calorimetry; type: binding; details: 50 mM sodium phosphate pH 7.0, 25 °C
T2 sequence (A0AAN3A7L1 23-558): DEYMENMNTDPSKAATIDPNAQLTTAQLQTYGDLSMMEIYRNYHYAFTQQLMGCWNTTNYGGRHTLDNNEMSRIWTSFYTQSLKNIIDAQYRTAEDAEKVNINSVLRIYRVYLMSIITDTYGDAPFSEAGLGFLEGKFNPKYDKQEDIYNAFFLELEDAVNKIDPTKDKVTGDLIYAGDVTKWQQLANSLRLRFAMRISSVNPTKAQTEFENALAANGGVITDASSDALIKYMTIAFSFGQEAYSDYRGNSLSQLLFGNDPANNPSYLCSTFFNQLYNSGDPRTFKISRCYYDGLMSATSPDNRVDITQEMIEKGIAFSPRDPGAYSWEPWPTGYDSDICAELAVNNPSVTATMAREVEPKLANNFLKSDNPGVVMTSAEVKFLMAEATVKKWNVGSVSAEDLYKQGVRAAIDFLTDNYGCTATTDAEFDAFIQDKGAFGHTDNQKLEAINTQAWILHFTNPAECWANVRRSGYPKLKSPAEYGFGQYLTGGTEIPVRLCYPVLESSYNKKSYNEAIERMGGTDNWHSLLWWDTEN
Outline: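 Recombinant His6-tagged protein was expressed in E. coli BL21(DE3), Ni-IMAC purified, and exchanged into 50 mM sodium phosphate pH 7.0. In the cell: 20–100 µM protein at 25 °C, stirred at 280 rpm. Injections: 2 µL, then 24 × 10 µL of 2.5–4.0 mg/mL polysaccharide or 1–2 mM oligosaccharide. Heat recorded. Molar polysaccharide Ka assumed a hexasaccharide motif for MLG and a Glc8-backbone motif for XyG.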

Row | SMILES | Ka (M^-1) / BoSGBPMLG-B (BoSGBPMLG-B) | Ka (M^-1) / BoSGBPMLG-A (BoSGBPMLG-A) | Ka (M^-1) / BoSGBPMLG-A (BoSGBPMLG-A; n fixed at 1)
1 | OC[C@H]1O[C@@H](O[C@H]2[C@H](O)[C@@H](O)[C@H](O[C@H]3[C@H](O)[C@@H](O)[C@H](O[C@@H]4[C@@H](O)[C@H](O[C@H]5[C@H](O)[C@@H](O)[C@H](O[C@H]6[C@H](O)[C@@H](O)[C@H](O[C@H]7[C@H](O)[C@@H](CO)OC(O)[C@@H]7O)O[C@@H]6CO)O[C@@H]5CO)O[C@H](CO)[C@H]4O)O[C@@H]3CO)O[C@@H]2CO)[C@H](O)[C@@H](O)[C@@H]1O (stereo partly drawn) [MLG7, G4G4G3G4G4G3G] | (4.69 ± 0.13) × 10^3 | (4.51 ± 0.34) × 10^4 | 
2 | OC[C@H]1O[C@@H](O[C@H]2[C@H](O)[C@@H](O)[C@H](O[C@@H]3[C@@H](O)[C@H](O[C@H]4[C@H](O)[C@@H](O)[C@H](O[C@H]5[C@H](O)[C@@H](O)[C@H](O[C@H]6[C@H](O)[C@@H](CO)OC(O)[C@@H]6O)O[C@@H]5CO)O[C@@H]4CO)O[C@H](CO)[C@H]3O)O[C@@H]2CO)[C@H](O)[C@@H](O)[C@@H]1O (stereo partly drawn) [MLG6, G4G3G4G4G3G] | (3.16 ± 0.19) × 10^3 | (1.44 ± 0.04) × 10^4 | 
3 | OC[C@H]1O[C@@H](O[C@H]2[C@H](O)[C@@H](O)[C@H](O[C@H]3[C@H](O)[C@@H](O)[C@H](O[C@H]4[C@H](O)[C@@H](O)[C@H](O[C@H]5[C@H](O)[C@@H](O)[C@H](O[C@H]6[C@H](O)[C@@H](O)C(O)O[C@@H]6CO)O[C@@H]5CO)O[C@@H]4CO)O[C@@H]3CO)O[C@@H]2CO)[C@H](O)[C@@H](O)[C@@H]1O (stereo partly drawn) [Cellohexaose] | (3.1 ± 0.06) × 10^3 |  | (3.39 ± 0.03) × 10^3
